Experimental data as given in ChEMBL document CHEMBL5058577, “EUbOPEN Chemogenomics Library 2 (Multiplex)” (2022).

Tested on: U2OS
Test: Multiplex assay against U2OS
Type: toxicity, cell-based
Conditions: human
How it was run: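 Compound was added to live cells that had been stained at seeding with Hoechst33342, BioTracker Green Microtubule Cytoskeleton Dye, MitoTracker Red and Annexin V Alexa Fluor 680, and imaging followed on a CQ1 microscope at 37°C and 5% CO2. CellPathfinder machine-learning gating divided cells into Hoechst high-intensity objects or normal cells, normal cells into healthy, pyknosed or fragmented nuclei, and pyknosed cells into mitotic or apoptotic. Tubulin, mitochondrial-mass and membrane-permeability phenotypes are per cents of healthy-nucleus cells.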

[1] = 12 h, 1 µM, compound concentration 1 uM, replicate 1
[2] = 12 h, 1 µM, compound concentration 1 uM, replicate 2
[3] = 12 h, 10 µM, compound concentration 10 uM, replicate 1
[4] = 12 h, 10 µM, compound concentration 10 uM, replicate 2
[5] = 24 h, 1 µM, compound concentration 1 uM, replicate 1
[6] = 24 h, 1 µM, compound concentration 1 uM, replicate 2
[7] = 24 h, 10 µM, compound concentration 10 uM, replicate 1
[8] = 24 h, 10 µM, compound concentration 10 uM, replicate 2
[9] = 48 h, 1 µM, compound concentration 1 uM, replicate 1
[10] = 48 h, 1 µM, compound concentration 1 uM, replicate 2
[11] = 48 h, 10 µM, compound concentration 10 uM, replicate 1
[12] = 48 h, 10 µM, compound concentration 10 uM, replicate 2

**Q.** What does the source list for CC1(COc2ccc3c(c2)ncn3-c2ccc3cccc(N4CCC(N)CC4)c3n2)COC1 [CRENOLANIB]?
**A.** Population Apoptotic (%) [1]: 58%; Population Fragmented Nuclei (%) [1]: 36%; Population Healthy Nuclei (%) [1]: 50%; Population Hoechst High Intensity Objects (%) [1]: 9%; Population Membrane Permeable-Phenotype (%) [1]: 87%; Population Mitochondria Different-Phenotype (%) [1]: 51%; Population Mitotic Cells (%) [1]: 41%; Population Normal (%) [1]: 90%; Population Pyknosed Nuclei (%) [1]: 13%; Population Tubulin-Different-Phenotype (%) [1]: 92%; Total Cell Count [1]: 143; Population Apoptotic (%) [2]: 25%; Population Fragmented Nuclei (%) [2]: 28%; Population Healthy Nuclei (%) [2]: 60%; Population Hoechst High Intensity Objects (%) [2]: 13%; Population Membrane Permeable-Phenotype (%) [2]: 82%; Population Mitochondria Different-Phenotype (%) [2]: 73%; Population Mitotic Cells (%) [2]: 75%; Population Normal (%) [2]: 86%; Population Pyknosed Nuclei (%) [2]: 10%; Population Tubulin-Different-Phenotype (%) [2]: 88%; Total Cell Count [2]: 86; Population Apoptotic (%) [3]: 81%; Population Fragmented Nuclei (%) [3]: 43%; Population Healthy Nuclei (%) [3]: 11%; Population Hoechst High Intensity Objects (%) [3]: 21%; Population Membrane Permeable-Phenotype (%) [3]: 76%; Population Mitochondria Different-Phenotype (%) [3]: 80%; Population Mitotic Cells (%) [3]: 18%; Population Normal (%) [3]: 78%; Population Pyknosed Nuclei (%) [3]: 44%; Population Tubulin-Different-Phenotype (%) [3]: 88%; Total Cell Count [3]: 274; Population Apoptotic (%) [4]: 92%; Population Fragmented Nuclei (%) [4]: 37%; Population Healthy Nuclei (%) [4]: 21%; Population Hoechst High Intensity Objects (%) [4]: 24%; Population Membrane Permeable-Phenotype (%) [4]: 47%; Population Mitochondria Different-Phenotype (%) [4]: 76%; Population Mitotic Cells (%) [4]: 7%; Population Normal (%) [4]: 75%; Population Pyknosed Nuclei (%) [4]: 41%; Population Tubulin-Different-Phenotype (%) [4]: 85%; Population Apoptotic (%) [5]: 71%; Population Fragmented Nuclei (%) [5]: 39%; Population Healthy Nuclei (%) [5]: 45%; Population Hoechst High Intensity Objects (%) [5]: 9%; Population Membrane Permeable-Phenotype (%) [5]: 71%; Population Mitochondria Different-Phenotype (%) [5]: 62%; Population Mitotic Cells (%) [5]: 28%; Population Normal (%) [5]: 90%; Population Pyknosed Nuclei (%) [5]: 14%; Population Tubulin-Different-Phenotype (%) [5]: 87%; Total Cell Count [5]: 156; Population Apoptotic (%) [6]: 54%; Population Fragmented Nuclei (%) [6]: 25%; Population Healthy Nuclei (%) [6]: 62%; Population Hoechst High Intensity Objects (%) [6]: 10%; Population Membrane Permeable-Phenotype (%) [6]: 67%; Population Mitochondria Different-Phenotype (%) [6]: 67%; Population Mitotic Cells (%) [6]: 45%; Population Normal (%) [6]: 89%; Population Pyknosed Nuclei (%) [6]: 12%; Population Tubulin-Different-Phenotype (%) [6]: 72%; Total Cell Count [6]: 98; Population Apoptotic (%) [7]: 93%; Population Fragmented Nuclei (%) [7]: 46%; Population Healthy Nuclei (%) [7]: 8%; Population Hoechst High Intensity Objects (%) [7]: 37%; Population Membrane Permeable-Phenotype (%) [7]: 42%; Population Mitochondria Different-Phenotype (%) [7]: 50%; Population Mitotic Cells (%) [7]: 6%; Population Normal (%) [7]: 62%; Population Pyknosed Nuclei (%) [7]: 45%; Population Tubulin-Different-Phenotype (%) [7]: 50%; Total Cell Count [7]: 254; Population Apoptotic (%) [8]: 100%; Population Fragmented Nuclei (%) [8]: 53%; Population Healthy Nuclei (%) [8]: 11%; Population Hoechst High Intensity Objects (%) [8]: 36%; Population Membrane Permeable-Phenotype (%) [8]: 44%; Population Mitochondria Different-Phenotype (%) [8]: 77%; Population Mitotic Cells (%) [8]: 0%; Population Normal (%) [8]: 63%; Population Pyknosed Nuclei (%) [8]: 34%; Population Tubulin-Different-Phenotype (%) [8]: 77%; Population Apoptotic (%) [9]: 88%; Population Fragmented Nuclei (%) [9]: 41%; Population Healthy Nuclei (%) [9]: 43%; Population Hoechst High Intensity Objects (%) [9]: 8%; Population Membrane Permeable-Phenotype (%) [9]: 35%; Population Mitochondria Different-Phenotype (%) [9]: 40%; Population Mitotic Cells (%) [9]: 12%; Population Normal (%) [9]: 91%; Population Pyknosed Nuclei (%) [9]: 14%; Population Tubulin-Different-Phenotype (%) [9]: 44%; Total Cell Count [9]: 186; Population Apoptotic (%) [10]: 62%; Population Fragmented Nuclei (%) [10]: 37%; Population Healthy Nuclei (%) [10]: 48%; Population Hoechst High Intensity Objects (%) [10]: 4%; Population Membrane Permeable-Phenotype (%) [10]: 53%; Population Mitochondria Different-Phenotype (%) [10]: 37%; Population Mitotic Cells (%) [10]: 37%; Population Normal (%) [10]: 95%; Population Pyknosed Nuclei (%) [10]: 13%; Population Tubulin-Different-Phenotype (%) [10]: 51%; Population Apoptotic (%) [11]: 100%; Population Fragmented Nuclei (%) [11]: 51%; Population Healthy Nuclei (%) [11]: 11%; Population Hoechst High Intensity Objects (%) [11]: 42%; Population Membrane Permeable-Phenotype (%) [11]: 43%; Population Mitochondria Different-Phenotype (%) [11]: 37%; Population Mitotic Cells (%) [11]: 0%; Population Normal (%) [11]: 58%; Population Pyknosed Nuclei (%) [11]: 37%; Population Tubulin-Different-Phenotype (%) [11]: 56%; Total Cell Count [11]: 250; Population Fragmented Nuclei (%) [12]: 57%; Population Healthy Nuclei (%) [12]: 13%; Population Hoechst High Intensity Objects (%) [12]: 29%; Population Membrane Permeable-Phenotype (%) [12]: 50%; Population Mitochondria Different-Phenotype (%) [12]: 35%; Population Normal (%) [12]: 70%; Population Pyknosed Nuclei (%) [12]: 28%; Population Tubulin-Different-Phenotype (%) [12]: 28%; Total Cell Count [12]: 144
